Rows were chosen to be rich in hits. Some 4% of all compounds tested hit in one or more screens of this group.
MPTP block: inhibitors of mitochondrial permeability transition pore; AID 602449; inhibition, % at 10 µM; 360,000 tested, 1.4% active; isolated mouse mitochondria, Ca2+ swelling absorbance, 30 min;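 active = inhibition of 50% or more, scaled per plate between neutral and stimulator controls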;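 note: 0% = DMSO wells given calcium and 100% = 1 mM EGTA wells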
TAAR1 antag: antagonists of human TAAR1; AID 624466; Q96RJ0; 360,000 tested, 1.5% active; CHO RD-HGA16 TAAR1, Fluo-8 calcium fluorescence, antagonist; inhibition, % at 3 µM;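 active = inhibition above a per-plate cutoff, the mean inhibition of test compounds on that plate plus 3 SD, cut at about 49% in these data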;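 note: 0% = DMSO plus EC80 beta-PEA response and 100% = DMSO alone without agonist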
Target sequence (Q96RJ0 whole entry, looked up): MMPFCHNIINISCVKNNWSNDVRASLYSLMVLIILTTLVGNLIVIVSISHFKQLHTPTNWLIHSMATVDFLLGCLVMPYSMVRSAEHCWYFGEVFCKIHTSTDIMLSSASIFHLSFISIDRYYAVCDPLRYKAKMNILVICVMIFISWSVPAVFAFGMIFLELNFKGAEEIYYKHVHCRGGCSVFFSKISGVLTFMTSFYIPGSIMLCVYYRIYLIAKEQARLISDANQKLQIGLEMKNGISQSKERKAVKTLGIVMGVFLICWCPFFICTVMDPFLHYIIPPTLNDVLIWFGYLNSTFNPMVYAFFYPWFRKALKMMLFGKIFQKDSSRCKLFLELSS
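Test system: RD-HGA16 CHO cells with stable hTAAR1 and Gα16 / Probe or stimulus: EC80 β-phenethylamine stimulus / Times: seeding 17-24 h prior, 75-min 37 °C, 30-min RT dye loading / Detection: Fluo-8 calcium-sensitive fluorescence / Read-out basis: % inhibition scaled between DMSO and EC80 PEA controls / Repeats: singlicate, one well per test compound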
DAGLB inhibitor: diacylglycerol lipase beta (human) inhibition; 340,000 tested, 0.059% active; HEK293T DAGLB membrane lysate, EnzChek fluorogenic substrate; inhibition, % at 5.17 µM; Q8NCG7; in the data active = inhibition above about 34%;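 note: 0% = enzyme with vehicle and 100% = wells lacking enzyme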
GPR7 antagonist: blocks human GPR7 receptor signaling | 290,000 tested, 1.1% active | AID 1861 | inhibition, % at 4.4 µM | GPR7-expressing cells, fluorescence antagonist assay; in the data active = inhibition above about 16%, passing the limit was not always enough;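 note: cells stimulated with the agonist NPW; 0% = agonist with vehicle and 100% = vehicle without agonist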
Target sequence (P48145 whole entry, looked up): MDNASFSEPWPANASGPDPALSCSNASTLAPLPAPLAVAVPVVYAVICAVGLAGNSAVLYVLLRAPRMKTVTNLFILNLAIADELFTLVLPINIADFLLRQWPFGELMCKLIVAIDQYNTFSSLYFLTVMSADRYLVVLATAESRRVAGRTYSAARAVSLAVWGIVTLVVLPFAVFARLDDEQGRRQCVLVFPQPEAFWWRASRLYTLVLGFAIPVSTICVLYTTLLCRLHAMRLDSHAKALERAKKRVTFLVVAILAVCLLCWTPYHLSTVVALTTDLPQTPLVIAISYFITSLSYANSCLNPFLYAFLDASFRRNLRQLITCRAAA
TAAR1 ag: human TAAR1 agonism; Q96RJ0; CHO RD-HGA16 TAAR1, Fluo-8 calcium fluorescence; vehicle wells 0%, saturating PEA agonist 100%; activation, % at 3 µM; 360,000 tested, 0.99% active;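 active = activation above the mean activation of all test compounds in the run plus 3 SD, cut at about 38% in these data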
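Signal – calcium-sensitive Fluo-8 signal, excitation 470-495, emission 515-575 nm · System – RD-HGA16 (CHO) cells co-expressing Gα16 and hTAAR1 · Incubation – 17-24 h seeding, 75 min 37 °C dye, 30 min RT · Compound dosing – 3 µM single concentration · Repeats – no replicates (n 1)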
GPR7 antag cf: confirmation of human GPR7 antagonists; GPR7-expressing cells, calcium fluorescence antagonist mode; 2,400 tested, 52% active; inhibition, % at 4.4 µM; shares compounds with GPR7 antagonist; in the data active = inhibition above about 24%;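 note: stimulated with the GPR7 agonist NPW; 0% = agonist plus vehicle and 100% = vehicle alone without agonist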
MCHR1 antag: MCHR1 (human) antagonism in GPR7 counter-screen. shares compounds with GPR7 antagonist. MCHR1-expressing cells, fluorescence antagonist assay. inhibition, % at 4.4 µM. 2,400 tested, 62% active; in the data active = inhibition above about 22%;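 note: 0% = vehicle with agonist and 100% = vehicle without agonist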
An asterisk follows results filed as active; / = no result given.

SMILES	MPTP block	TAAR1 antag	DAGLB inhibitor	GPR7 antagonist	TAAR1 ag	GPR7 antag cf	MCHR1 antag
COc1ccc(S(=O)(=O)N(CC(=O)Nc2ccc(S(=O)(=O)N3CCOCC3)cc2)Cc2ccc(F)cc2)cc1	4.2	21.7	-0.8	24.2*	6.7	28.3*	20.8
CC[n+]1c(/C=C/c2c[nH]c3ccccc23)ccc2cc(C)ccc21	/	17.8	/	38.7*	12.0	36.9*	80.1*
COc1ccc(CNC(=O)C[C@H]2C(=O)N(Cc3ccc(OC)cc3)C[C@@H]2Cc2ccccc2)cc1	0.3	-0.2	-2.2	16.7	6.3	/	/
COc1ccc(S(=O)(=O)N2CCN(CC(=O)Nc3cccc(OC)c3)CC2)cc1	-1.0	-4.7	0.7	34.5*	0.7	25.1*	15.6
COC(=O)c1cccc(NC(=O)NC(=O)c2ccccc2Cl)c1	1.1	-29.1	-2.9	4.1	4.1	/	/
COc1ccc(CNS(=O)(=O)c2cc(Br)ccc2Br)c(OC)c1	/	-9.5	/	/	0.0	/	/
Cc1cccc(NC(=O)CC2C(=O)NCCN2C(=O)Nc2ccc(Cl)cc2)c1 (centres undefined)	1.0	30.6	2.9	21.5*	3.1	33.5*	46.8*
O=C(c1cc2ccccc2o1)N1CCN(C/C=C/c2ccccc2)CC1	0.7	-23.3	-4.5	28.6*	2.0	7.0	21.4*
COc1ccccc1NS(=O)(=O)c1cc(NC(=O)c2ccc3c(c2)OCCO3)ccc1C	-1.7	13.5	-2.3	27.2*	-0.3	1.6	63.3*
Cn1nc(C(=O)N2CCN(c3cccc(Cl)c3)CC2)c2c1-c1ccccc1S(=O)(=O)C2	-1.6	42.4	0.1	3.3	10.8	/	/
CC1CCN(CCCNC(=O)CN2C(=O)CSc3ccc(S(=O)(=O)N4CCC(C)CC4)cc32)CC1	-0.6	1.2	-1.9	25.9*	4.7	-4.8	-9.0
CC(C)c1ccc(C2c3[nH]c4ccccc4c3C[C@H]3C(=O)N(c4ccccc4C(=O)N4CCC[C@H]4C(=O)O)C(=O)N23)cc1 (some centres undefined)	-0.3	2.7	4.3	2.8	0.0	/	/
Cc1cc(N2CCCCC2)nc(N)n1	1.4	9.1	-2.6	42.7*	5.7	53.3*	75.2*
COc1ccccc1CNCC(O)Cn1c2ccccc2c2ccccc21 (centres undefined)	-3.5	10.8	-4.2	37.1*	29.2	67.8*	72.7*
O=C1CC(c2ccccc2)CC(O)=C1C=NCc1ccccc1 (centres undefined)	-0.2	-15.5	0.6	-2.0	-0.7	/	/
CC(=O)Nc1ccc(N2CCOCC2)c(S(=O)(=O)Nc2ccccc2Cl)c1	1.1	8.2	-0.1	/	0.2	/	/
O=[N+]([O-])c1ccc(-c2csc3[n+]2CCS3)cc1	0.9	6.3	0.5	28.9*	17.3	-1.4	13.8
O=C(CN1CCCCC1)Nc1scc2c1c(=O)oc1ccccc12	-1.0	-11.1	-2.8	-21.4	5.4	/	/
COc1cc(CCN=Cc2cccc(OC)c2O)c([N+](=O)[O-])cc1OC	/	-9.8	/	/	7.8	/	/
CNC(=O)CCn1nc(-c2ccc(Cl)cc2)c2ccccc2c1=O	4.1	-19.6	-1.4	24.2*	7.8	-12.8	-1.5
NC(=O)CN1CCOCCOCCN(CC(N)=O)CCOCCOCC1	-0.6	-4.0	0.9	61.3*	14.0	-17.1	-7.8
CN1CCN(c2ccc(Cl)cc2NC(=O)c2cccc(S(=O)(=O)N(C)C)c2)CC1	-1.1	-2.3	0.3	24.4*	3.1	16.2	13.1
NC1(N2SC(S)=C3CCCC=C32)CCCCC1	/	-15.0	/	/	0.5	/	/
CC(Oc1ccc(Cl)cc1)C(=O)Nc1ccc(S(=O)(=O)Nc2nccs2)cc1 (centres undefined)	0.3	21.7	1.8	23.6*	32.7	19.9	2.8
COC(=O)C[C@H]1C=C[C@H](NS(=O)(=O)c2cn(C)cn2)[C@@H](CO)O1	0.4	-22.1	/	/	7.0	/	/
SMILES	MPTP block	TAAR1 antag	DAGLB inhibitor	GPR7 antagonist	TAAR1 ag	GPR7 antag cf	MCHR1 antag
O=C(NCc1ccco1)c1sc2cc(Cl)ccc2c1Cl	1.9	2.2	-17.4	35.7*	-1.1	22.1	31.5*
CN(Cc1ccccc1)C1=CC(=[N+]2CCCC2)CC(C)(C)C1	8.4	-0.7	-1.0	28.7*	1.7	48.9*	38.0*
CC(C)CNc1ncnc2c1cnn2Cc1ccccc1Cl	-0.2	5.4	0.3	38.3*	-0.9	35.7*	24.1*
COc1ccccc1-c1cccc2c3c([nH]c12)[C@@H]1C[C@H]2[C@@H](C(=O)N1CC3)[C@H](C)ON2C	/	-2.5	/	/	4.6	/	/
CCCc1nc(SCC(=O)c2ccc3c(c2)NC(=O)CO3)[nH]c(=O)c1CC	0.9	-4.3	1.3	/	10.9	/	/
CCCCNc1c(CC(C)C)nc2nc(C)cc(C)n12	1.6	-4.2	/	/	-0.7	/	/
C=CCc1cc(Cl)ccc1OCCOCCN(C)C	7.4	-1.9	3.8	39.9*	2.6	7.5	12.5
Cc1ccc(S(=O)(=O)NCC2CCC(C(=O)NCCCN3CCCC3=O)CC2)cc1 (centres undefined)	-1.7	3.9	1.1	-12.1	2.0	/	/
O=C(NC12CC3CC(CC(C3)C1)C2)OCCNC1CCCCC1	1.9	-24.6	-1.0	25.7*	3.6	-2.6	-9.1
CCOC(=O)C(=O)N(C)c1c(CC)nc2c(OCc3cc(Cl)cc(Cl)c3)cccn12	-0.2	-15.6	/	/	-0.5	/	/
COCCNC(=S)N1CCC(NC(=O)Nc2ccc(C)cc2)CC1	-1.2	22.2	1.5	-4.5	0.9	/	/
COc1ccc(/C=N/NC(=O)c2cccc(Br)c2)cc1COc1ccccn1	4.6	14.3	-0.1	30.7*	-1.1	-4.0	48.0*
CC(=O)c1ccc(NC(=O)C(C)N(C)CC(=O)Nc2ccc(N3CCOCC3)cc2)cc1 (centres undefined)	-0.8	-18.2	0.5	25.6*	1.8	12.5	-1.0
COc1ccc(-c2cc(C(=O)N3CCCC3)c3ccccc3n2)cc1	0.7	15.7	-1.1	-11.4	7.2	/	/
O=c1[nH]c(=O)n(Cc2ccco2)c2c1C(C(F)(F)F)(C(F)(F)F)N=C(C1CCCCC1)N2	9.2	14.8	1.5	-1.8	-1.1	/	/
O=C(NC1CCCC1)C(c1ccco1)N1CCC(O)(c2ccc(Cl)cc2)CC1 (centres undefined)	3.7	-8.1	/	/	1.2	/	/
O=C(Nc1nc2ccsc2c(=O)s1)c1ccco1	1.5	-3.8	/	-5.1	0.8	/	/
Cc1cccc(CN2CCN(C3CN(Cc4cn(Cc5ccc(C(F)(F)F)cc5)nn4)S(=O)(=O)C3)CC2)c1 (centres undefined)	/	2.5	/	/	7.3	/	/
Cc1cccc(OCC(=O)Nc2ccc3oc(=O)ccc3c2)c1	1.3	-0.1	-2.5	36.3*	5.2	32.6*	36.1*
CCOc1ccc(CN2CCNC(=O)C2CC(=O)NCCc2ccccn2)cc1 (centres undefined)	-0.1	9.4	-2.2	-15.6	15.8	/	/

Screening results deposited in PubChem by several laboratories.
